From BindingDB's records for doi:10.1128/AAC.00971-08 (Cnrs-Cpbs/Umr 5236, 2009)

Target: Albumin (Homo sapiens, UniProt P02768)
Experiment: Binding affinity to first site on human serum albumin by SPR
Procedure, shortened: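 SPR on a BIACORE 3000 at 25°C. HSA was amine-coupled to a CM5 chip at 40 µg/ml in 10 mM acetate, pH 5.2. Drug was injected from 400 µM to 0.1 µM in twofold dilutions in PBS with 5% DMSO at 50 µl/min, with 30 s association and 30 s dissociation. Responses were reference-subtracted, read 10 s into the injection and DMSO-corrected. Dose-response curves gave KD or fraction of sites occupied.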

Chain of Albumin (P02768 whole entry): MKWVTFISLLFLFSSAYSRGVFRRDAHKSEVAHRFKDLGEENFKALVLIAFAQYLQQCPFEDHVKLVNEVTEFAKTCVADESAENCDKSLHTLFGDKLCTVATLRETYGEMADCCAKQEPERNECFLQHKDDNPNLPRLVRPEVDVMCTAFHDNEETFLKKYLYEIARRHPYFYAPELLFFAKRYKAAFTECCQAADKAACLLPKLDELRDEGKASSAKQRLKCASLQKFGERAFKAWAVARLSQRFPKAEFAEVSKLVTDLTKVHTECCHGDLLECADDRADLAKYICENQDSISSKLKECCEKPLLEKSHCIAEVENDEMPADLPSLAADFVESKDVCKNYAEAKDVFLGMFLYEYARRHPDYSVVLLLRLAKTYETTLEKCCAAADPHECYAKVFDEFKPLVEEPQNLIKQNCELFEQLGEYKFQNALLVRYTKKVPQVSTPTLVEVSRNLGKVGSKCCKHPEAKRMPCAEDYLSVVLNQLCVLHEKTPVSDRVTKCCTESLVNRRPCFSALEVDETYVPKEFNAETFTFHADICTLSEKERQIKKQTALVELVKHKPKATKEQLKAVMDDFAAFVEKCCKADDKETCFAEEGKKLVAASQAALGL

Kd [µM]	Compound
12	COc1ccc(OC)c(/C=C2\SC(=S)N(C(C(=O)O)c3ccccc3)C2=O)c1 (configuration not stated) [2-[(5Z)-5-[(2,5-dimethoxyphenyl)methylidene]-4-oxo-2-sulfanylidene-3-thiazolidinyl]-2-phenylacetic acid]
12	CN(C)c1ccc(O)c2c1C[C@H]1C[C@H]3[C@H](N(C)C)C(=O)C(C(N)=O)C(=O)[C@@]3(O)C(=O)C1C2=O (some centres not stated) [Klinomycin]
